Experimental data as given in ChEMBL document CHEMBL4602630, “Synthesis and cytotoxicity evaluation of glycosidic derivatives of lawsone against breast cancer cell lines” (Bioorg Med Chem Lett, 2020).

How the values were obtained:
MCF7 = test: Cytotoxicity against ER-positive human MCF7 cells assessed as redution in cell viability incubated for 72 hrs by SRB assay; assay type: functional, cell-based; conditions: MCF7, 72 h
Outline: (§1)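 Breast tumour lines from ATCC, each in its own medium with 10% FBS: SKBR-3 (HER2+) in McCoy's 5A; MCF-7 (ER+) in MEM plus 0.01 mg/mL human recombinant insulin; MDA-MB-231 (triple-negative) in DMEM. Cells were kept at 37°C, 5% CO2, humidified. Compounds were tested on 1x10^4 cells/well by sulforhodamine B assay. IC50 came from a nonlinear fit of log concentration vs normalized response (variable slope).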

[1] = Selectivity index, ratio of IC50 for human HGF cells to IC50 for SKBR3 cells; assay type: toxicity; conditions: HGF cells versus SKBR3 cells, read-out: Ratio IC50
[2] = Cytotoxicity against human HGF cells assessed as redution in cell viability incubated for 72 hrs by SRB assay; assay type: cell-based
Outline: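 Non-tumour human HGF cells were obtained under UFSC ethics approval 021/2009 and kept at 37°C, 5% CO2, humidified, with 10% FBS. Compounds were tested on 1x10^4 cells/well by sulforhodamine B assay. IC50 came from a nonlinear variable-slope fit of log concentration vs normalized response.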

SK-BR-3 = test: Cytotoxicity against HER2-positive human SKBR3 cells assessed as redution in cell viability incubated for 72 hrs by SRB assay; assay type: functional, cell-based; conditions: SK-BR-3, 72 h
MDA-MB-231 = test: Cytotoxicity against triple-negative human MDA-MB-231 cells assessed as redution in cell viability incubated for 72 hrs by SRB assay; assay type: functional, cell-based; conditions: MDA-MB-231, 72 h; outline: as §1
[3] = Selectivity index, ratio of IC50 for human HGF cells to IC50 for MDA-MB-231 cells; assay type: toxicity; conditions: HGF cells versus MDA-MB-231 cells, read-out: Ratio IC50
[4] = Selectivity index, ratio of IC50 for human HGF cells to IC50 for MCF7 cells; assay type: toxicity; conditions: HGF cells versus MCF7 cells, read-out: Ratio IC50

SMILES	IC50 (MCF7) [µM]	selectivity ratio [1]	IC50 [2] [µM]	IC50 (SK-BR-3) [µM]	IC50 (MDA-MB-231) [µM]	selectivity ratio [3]	selectivity ratio [4]
CC(=O)OC[C@H]1O[C@@H](n2cc(COC3=CC(=O)c4ccccc4C3=O)nn2)[C@H](OC(C)=O)[C@@H](OC(C)=O)[C@@H]1OC(C)=O	3.33	22	17.7	0.78	14		
CC(=O)OC[C@H]1O[C@@H](OC2=CC(=O)c3ccccc3C2=O)[C@H](OC(C)=O)[C@@H](OC(C)=O)[C@H]1OC(C)=O	13.6		34.6	8.86	13.3		
CC(=O)OC[C@H]1O[C@H](OC2=CC(=O)c3ccccc3C2=O)[C@H](OC(C)=O)[C@@H](OC(C)=O)[C@@H]1OC(C)=O	3.52		20.2	2.11	8.29		
CC(=O)N[C@H]1[C@@H](OC2=CC(=O)c3ccccc3C2=O)O[C@H](COC(C)=O)[C@@H](OC(C)=O)[C@@H]1OC(C)=O	6.59		40.2	3.41	19.8		
CC(=O)OC[C@H]1O[C@H](OC2=CC(=O)c3ccccc3C2=O)[C@H](OC(C)=O)[C@@H](OC(C)=O)[C@H]1OC(C)=O	4.58		35.7	2.51	9.18	4	8
O=C1C=C(OCc2cn([C@@H]3O[C@H](CO)[C@H](O)[C@H](O)[C@H]3O)nn2)C(=O)c2ccccc21	> 50		> 50	> 50	> 50		
CC(=O)OC[C@H]1O[C@@H](n2cc(COC3=CC(=O)c4ccccc4C3=O)nn2)[C@H](OC(C)=O)[C@@H](OC(C)=O)[C@H]1OC(C)=O	4.22	22	27.6	1.27	16.7		
CC(=O)N[C@@H]1[C@@H](O)[C@H](O)[C@@H](CO)O[C@H]1n1cc(COC2=CC(=O)c3ccccc3C2=O)nn1	> 50		> 50	> 50	> 50		
CC(=O)O[C@H]1[C@H](OC(C)=O)[C@H](OC2=CC(=O)c3ccccc3C2=O)O[C@@H](C)[C@H]1OC(C)=O	11		19.8	9.52	18.2		
CC(=O)O[C@@H]1[C@H](OC(C)=O)[C@H](C)O[C@H](n2cc(COC3=CC(=O)c4ccccc4C3=O)nn2)[C@H]1OC(C)=O	9.74		38.1	3.32	23.4		
CC(=O)N[C@H]1[C@H](OC2=CC(=O)c3ccccc3C2=O)O[C@H](COC(C)=O)[C@@H](OC(C)=O)[C@@H]1OC(C)=O	16.3		> 50	8.3	27.6		
O=C1C=C(OCc2cn([C@@H]3O[C@H](CO)[C@@H](O)[C@H](O)[C@H]3O)nn2)C(=O)c2ccccc21	38.9		> 50	34.7	> 50		
CC(=O)O[C@H]1[C@H](OC(C)=O)[C@@H](OC2=CC(=O)c3ccccc3C2=O)O[C@@H](C)[C@H]1OC(C)=O	5.02		> 50	2.41	8.65		
C[C@@H]1O[C@H](n2cc(COC3=CC(=O)c4ccccc4C3=O)nn2)[C@@H](O)[C@H](O)[C@@H]1O	> 50		> 50	> 50	> 50		
CC(=O)OC[C@H]1O[C@@H](OC2=CC(=O)c3ccccc3C2=O)[C@H](OC(C)=O)[C@@H](OC(C)=O)[C@@H]1OC(C)=O	4.76		19.1	2.96	12.6		
CC(=O)N[C@@H]1[C@@H](OC(C)=O)[C@H](OC(C)=O)[C@@H](COC(C)=O)O[C@H]1n1cc(COC2=CC(=O)c3ccccc3C2=O)nn1	28.9		> 50	17	> 50		
COc1cccc2c1C(=O)c1c(O)c3c(c(O)c1C2=O)C[C@@](O)(C(=O)CO)C[C@@H]3O[C@H]1C[C@H](N)[C@H](O)[C@H](C)O1 [DOXORUBICIN]	0.38		> 50				
O=C1C=C(O)C(=O)c2ccccc21 [LAWSONE]	> 50		> 50	> 50	> 50		
